Bioassay records deposited in PubChem by several laboratories.
Rows were chosen to be rich in hits. Some 2.9% of all compounds tested hit in one or more screens of this group.
MEKK2wt PB1 HTS = modulators of MEK5 binding to wildtype MEKK2, primary screen, biochemical, multiplex bead flow cytometry, Alexa488-MEK5. binding response (% of control), % at 10 µM. Alexa488-MEK5 binding to MEKK2 WT; actives lie on both sides. 290,000 compounds, 1.1% hits; in the data active = binding response below about 67% or above about 130%
MEKK2 mut-MEK5 = MEK5 binding signal on mutant MEKK2 PB1, primary screen, biochemical, multiplex bead flow cytometry, Alexa488-MEK5; Alexa488-MEK5 binding to MEKK2 mutant; percent response, % at 10 µM; 290,000 compounds, 0.35% hits; AID 1530, 2009; in the data active = percent response above about 24%, passing the limit was not always enough
Dynein transport = inhibitors of GR-EGFP nuclear translocation, primary screen, dynein cargo transport inhibitor project, imaging, high-content, 3617.4 mouse cells; test concentration mostly 20 µM; stimulated with dexamethasone, 1 µM; active compounds read low; z-score, hits read low; 220,000 compounds, 0.47% hits; AID 1381, 2008;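 active = plate z-score of nuclear minus cytoplasmic receptor signal below a set negative limit, without overly bright fluorescence or cell loss, cut at about -3.5 in these data, passing the limit was not always enough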;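 also: z-score of nuclear minus cytoplasmic ring GR-EGFP intensity difference per well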
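Buffer or medium: tet-free medium with charcoal-stripped serum / Also added: dexamethasone agonist, 1.0 µM final, for 30 min / Timing: induction 48 h, compound 1 h, agonist 30 min / Measured by: high-content fluorescence imaging after fixation / Read-out: nuclear-to-cytoplasmic GR-EGFP distribution per well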
MEKK3 PB1 HTS = modulators of MEKK3-MEK5 PB1 binding, primary screen, biochemical, wildtype MEKK3, multiplex bead flow cytometry, Alexa488-MEK5; bead-based flow cytometry, Alexa488-MEK5 binding to MEKK3; actives lie on both sides; 0 = blocked by unlabeled MEK5, 100 = vehicle; Mitogen-activated protein kinase kinase kinase 3 (Homo sapiens), Q99759; AID 1529, 2009; 290,000 compounds, 1.4% hits; binding response (% of control), % at 10 µM;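 active = binding response more than 3 SD above or below the average of its plate-row segment, actives on both sides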;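 also: Alexa488 bead fluorescence after subtracting the streptavidin-only scavenger bead signal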
Beta2AR agonist = beta2AR agonists driving receptor internalization, primary screen, cell-based, FAP fluorogen, flow cytometry. 340,000 compounds, 0.43% hits. response, % (test concentration not listed). Am2.2-beta2AR cells. Beta-2 adrenergic receptor (Homo sapiens), P07550;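 active = response above a set limit, near 3 SD of response in nonfluorescent compounds, cut at about 42% in these data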
ATG4B inh = ATG4B protease inhibitors, primary screen, biochemical, fluorescence, uHTS | Cysteine protease ATG4B (Homo sapiens), Q9Y4P1 | ATG4B cleavage of LC3-PLA2, NBD-HPC fluorescence, 1 h | inhibition, % at 8.33 µM | 340,000 compounds, 0.51% hits; in the data active = inhibition above about 40%
Target sequence (Q9Y4P1 whole entry, looked up): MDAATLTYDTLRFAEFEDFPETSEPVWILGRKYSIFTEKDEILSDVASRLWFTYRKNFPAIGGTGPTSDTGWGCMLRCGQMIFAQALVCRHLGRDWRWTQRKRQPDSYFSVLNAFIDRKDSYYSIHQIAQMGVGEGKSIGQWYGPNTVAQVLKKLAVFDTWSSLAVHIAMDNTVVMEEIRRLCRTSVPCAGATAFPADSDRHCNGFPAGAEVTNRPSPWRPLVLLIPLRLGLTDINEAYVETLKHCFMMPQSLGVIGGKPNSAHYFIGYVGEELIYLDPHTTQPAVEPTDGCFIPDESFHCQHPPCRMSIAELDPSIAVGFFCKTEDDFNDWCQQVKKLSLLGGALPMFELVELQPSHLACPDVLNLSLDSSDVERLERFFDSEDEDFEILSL
ATG4B confirm = ATG4B protease inhibitors, retest, confirmation, biochemical, fluorescence, single concentration | ATG4B protease fluorescent substrate cleavage assay | 320 compounds, 92% hits | shares compounds with ATG4B inh | inhibition, % at 8.33 µM; in the data active = inhibition above about 39%
PLA2 counter = PLA2 enzyme inhibition, counter-screen for ATG4B inhibitor project, biochemical, single concentration, uHTS hits | shares compounds with ATG4B inh | purified PLA2, NBD-C6-HPC fluorescence, 45 min | inhibition, % at 8.33 µM | 1,600 compounds, 66% hits | AID 588402, 2011; in the data active = inhibition above about 50%
Target sequence (P04054 whole entry, looked up): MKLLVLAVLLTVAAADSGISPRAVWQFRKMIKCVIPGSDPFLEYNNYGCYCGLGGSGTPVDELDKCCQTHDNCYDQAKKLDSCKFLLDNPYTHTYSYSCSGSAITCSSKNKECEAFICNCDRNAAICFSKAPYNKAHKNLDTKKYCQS
Hits are given with their value; – = inactive; · = no result given.

SMILES	MEKK2wt PB1 HTS	MEKK2 mut-MEK5	Dynein transport	MEKK3 PB1 HTS	Beta2AR agonist	ATG4B inh	PLA2 counter	others
Cc1ccc(S(=O)(=O)/N=C2/NC(=O)/C(=C\c3cc(Br)cc(Br)c3O)S2)cc1	–	–	·	–	–	73	60
CN1CCSc2ccc(C(=O)NCc3cccc(Br)c3)cc21	–	–	·	–	–	41	57
C=CCOc1cccc(CNCc2ccncc2)c1	–	–	·	–	–	–	·
CCN(C(=O)CN1CCC(C(=O)OC)CC1)c1c(N)n(Cc2ccccc2)c(=O)[nH]c1=O	·	·	·	·	–	–	·
CC(C#N)Sc1nc2ccccc2c(=O)n1-c1ccccc1 (stereo not drawn)	–	–	–	–	–	47	56
CC(C)N(Cc1ccccc1)C(=O)C1CCN(c2ncnc3c2nc2n3CCCCC2)CC1	–	–	·	–	–	72	76
CON(C)C(=O)C[C@@H]1C[C@H](OC(=O)c2ccc([N+](=O)[O-])cc2)CN1C(=O)OC(C)(C)C	·	·	·	·	–	–	·
CC(C)n1c(SCC(=O)N2c3ccccc3CCc3ccccc32)nc2c1c(=O)n(C)c(=O)n2C	·	·	–	·	·	·	·
CC1CCc2nc3ccc(S(=O)(=O)N4CCC(C(=O)NCc5ccccc5Cl)CC4)cc3c(C(=O)O)c2C1 (stereo not drawn)	–	–	·	–	–	55	79
COc1ccc(C(=O)Nc2ccc(OCC(=O)N3CCOCC3)cc2)c(OC)c1OC	–	–	·	–	–	–	·
Cc1ccnc2nc(C(=O)OCC(=O)N3CC(C)CC(C)C3)nn12 (stereo not drawn)	·	·	·	·	–	–	·
Cc1ccc(OCc2cc(C(=O)N3CCc4sccc4C3)no2)cc1C	–	–	·	–	–	57	79
CCCOC(=O)c1c(NC(=O)CCCn2nc([N+](=O)[O-])cc2C)sc(C(=O)OC)c1C	–	–	–	–	–	–	·
CC1CC1c1ccc(/C=C(\C#N)C(=O)Nc2ccccc2Cl)o1 (stereo not drawn)	–	–	–	–	–	41	51
COc1ccc(OC)c(CCNC(=O)CCC(=O)N2CCOc3ccc(C)cc32)c1	–	–	·	–	–	–	·
COc1ccc(C(=O)COC(=O)c2nn(C)cc2Cl)cc1	–	–	·	–	–	–	·
Cc1ccc(C(=O)O/N=C2\CCCc3ccccc32)cc1	–	–	–	–	–	43	–	ATG4B confirm=58
O=C(O)CC/C(=C\c1ccccc1[N+](=O)[O-])c1nc2ccccc2s1	·	·	–	·	–	53	51
O=C(COC(=O)c1ccccc1Nc1ccccc1)NCc1ccccc1Cl	–	–	–	–	–	49	–
CCOC(=O)c1oc2ccc(OC)cc2c1NC(=O)CN1CCN(C)CC1	–	–	–	–	–	–	·
O=C(NC1CCc2ccccc21)C1CCN(S(=O)(=O)c2ccc(Cl)cc2)CC1 (stereo not drawn)	–	–	–	–	–	46	–
Cc1nn(Cc2c(F)c(F)c(F)c(F)c2F)c(C)c1NC(=O)c1ccc(COc2cc(Cl)ccc2Cl)cc1	–	–	–	–	–	62	–	ATG4B confirm=44
Cc1cc(C)c2c(=O)[nH]c(SCC(=O)Nc3ccccc3)nc2n1	–	–	–	–	–	–	·
C/C(=N\NC(=O)c1cccc(N/N=C(\C)c2cc(O)ccc2O)c1)c1cc(O)ccc1O	–	–	–	–	–	46	78
O=C(Cc1ccccc1)N/N=C/c1ccc2cccc(O)c2n1	–	–	–	–	–	–	·
SMILES	MEKK2wt PB1 HTS	MEKK2 mut-MEK5	Dynein transport	MEKK3 PB1 HTS	Beta2AR agonist	ATG4B inh	PLA2 counter	others
Cc1ccc(-n2c(SCC(=O)NNC(=S)Nc3ccccc3)nc3ccccc3c2=O)cc1	–	–	–	–	–	78	82
COc1ccc(C)cc1NC(=O)CCNC(=O)Cn1cnc2ccccc2c1=O	–	–	·	–	–	–	·
CCN(CC(=O)Nc1ccc(NC(C)=O)cc1)C(=O)c1ccc(=O)[nH]c1	–	–	·	–	–	–	·
COc1cc(S(=O)(=O)NCC2(N3CCCCC3)CCCCC2)ccc1NC(C)=O	·	·	·	·	–	–	·
CC(=O)Oc1ccccc1C1C[C@]2(C)CC(=O)NC2N1C(C)=O (stereo partly drawn)	–	–	–	–	–	–	·
CCCn1c(NC(=O)c2cccc(S(=O)(=O)N3CCCC3)c2)nc2ccccc21	–	–	–	–	–	–	57
O=C1NC(=S)S/C1=C\c1cc(Cl)cc(Cl)c1O	·	·	·	·	–	62	–	ATG4B confirm=40
CCCCNc1c(-c2ccc(OC)c(Sc3ccc(OC)cc3)c2)nc2ccccn12	·	·	·	·	–	–	·
CCN1CCSc2ccc(C(=O)NCc3ccccc3C)cc21	–	–	·	–	–	44	59
COc1cc(SC)ccc1C(=O)NNC(=O)c1cc(C)oc1C	·	·	·	·	–	–	·
COc1ccc(C(=O)OCC(=O)c2ccc(CNC(C)=O)s2)cc1	·	·	·	·	–	–	·
O=C(NCc1nnc2c(C(F)(F)F)cc(Cl)cn12)c1cccnc1	–	–	·	–	–	–	·
NC(=O)c1ccc(CSc2nc3ccccc3s2)cc1	–	–	·	–	–	51	59
CC(C)(C)n1ncc2c(=O)n(Cc3ccccc3Br)cnc21	·	·	·	·	–	41	–	ATG4B confirm=69
CC(C)C(=O)N1N=C(c2ccc(NS(C)(=O)=O)cc2)CC1c1cccs1 (stereo not drawn)	–	–	–	–	–	–	·
O=C(O)CC/C(=C\c1cccc(NC(=O)c2ccccc2Cl)c1)c1nc2ccccc2s1	–	–	–	–	–	43	62
COc1ccc(-n2c(CCc3ccccc3)nnc2SCC(=O)c2ccccc2)cc1	–	–	–	–	–	60	61
CCOC(=O)c1c(C)[nH]c(C)c1C(=O)CSc1nc2ccccc2c(=O)n1-c1ccc(CC)cc1	–	–	–	–	–	52	66
CCOC(=O)c1c(C)nc2c(c1-c1ccccc1)C(=O)c1ccccc1-2	–	–	–	–	–	79	71
COC(=O)N/N=C/c1cn(Cc2ccc(F)cc2)c2ccccc12	–	–	–	–	–	–	·
